From PubChem BioAssay
Shown is part of a subset that was picked to be rich in hits.
BasE inh: BasE siderophore biosynthesis inhibition | purified BasE, fluorescence polarization binding displacement | inhibition, % (test concentration not listed) | actives 0.1% (n = 84,000) | AID 485350; in the data active = inhibition above about 25%, passing the limit was not always enough;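 note: 0% = negative plate control signal and 100% = positive plate control signal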
LANA-nucl inh: inhibitors of KSHV LANA binding to nucleosomes; z-score (no concentration beside the values); FITC-LANA1-23 / chicken nucleosome fluorescence polarization; active compounds read low; actives 0.3% (n = 51,000); AID 720717;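 active = both repeat wells score below -2 in polarization z-score versus plate sample wells, excluding overly bright wells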
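test system = FITC-LANA peptide and chicken nucleosomes | amount = 240 nM purified chicken nucleosomes (480 nM peptide binding sites), final | reagent = 50 nM FITC-LANA1-23 probe | medium = TEN-BT buffer, pH 7.5 | doses = single compound addition by pin transfer, 100 nL per well | timing = 10–45 min, room temperature | detection = fluorescence polarization | repeats = duplicate plates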
* hit, by the source's call; ! = not active in a repeat.

Results for CCCCCCSc1s[nH]c(=O)c1C#N ?
BasE inh: 85*; LANA-nucl inh: -1.2

What do the screens show for `O=C(Cc1ccc(F)cc1)Nc1cc(=O)[nH]c(=O)[nH]1`?
BasE inh: 1; LANA-nucl inh: -2.2*

What do the screens show for `O=C(O)CSc1nnc2n1-c1ccc(Cl)cc1NN2`?
BasE inh: 28; LANA-nucl inh: -5.6*

What do the screens show for `COCC(C)n1c(C)cc(C(=O)COC(=O)/C(=C/c2cccs2)c2cccs2)c1C` (stereo not drawn)?
BasE inh: 0

What do the screens show for `O=C(O)C1CC1(C(=O)O)C(F)(F)F` (stereo not drawn)?
BasE inh: 1; LANA-nucl inh: -0.45

What do the screens show for `COC(=O)Cn1c(=O)c(C(=O)CSc2nnc(C)c(=O)n2N)c(N)n(Cc2ccccc2)c1=O`?
BasE inh: -1

What do the screens show for `COc1ccc(S(=O)(=O)n2nnc3ccccc32)cc1C(C)(C)C`?
BasE inh: 0; LANA-nucl inh: 1.6

How did O=C1/C(=C/c2ccccc2)Oc2c1ccc(O)c2CN1CCCC1 do in these assays?
BasE inh: 1; LANA-nucl inh: 2.2

How did Cc1nc2ccc(NC(=O)C3CC3)cc2c(=O)n1Cc1ccc(F)cc1 do in these assays?
BasE inh: -7; LANA-nucl inh: 0.5

Results for CC1=CC(C)=N/C1=C/c1c(O)[nH]c(=O)[nH]c1=O ?
BasE inh: 1; LANA-nucl inh: -7.6*

Results for CC1CN(Cn2c(=S)oc3ccccc32)CC(C)O1 (stereo not drawn) ?
BasE inh: 9

What do the screens show for `COc1ccc(-c2noc(CC(=O)N3CCN(c4ccccn4)CC3)n2)cc1`?
BasE inh: -1; LANA-nucl inh: 0.17

How did CCC(=O)Nn1cnc2c(cnn2-c2ccccc2)c1=O do in these assays?
BasE inh: 0; LANA-nucl inh: -2.2*

How did COc1ccc(N=C2NC(=O)/C(=C\c3ccc(Sc4nc5ccccc5[nH]4)o3)S2)cc1 do in these assays?
BasE inh: 0; LANA-nucl inh: 0.41

Results for Cc1nc2cc(NC(=O)CCn3[nH]c(=O)ccc3=O)ccc2n1-c1ccccc1 ?
BasE inh: 0

Results for CN1c2ccccc2C(C)(C)C12CC(c1ccc(S(=O)(=O)N(C)C)cc1)=NO2 (stereo not drawn) ?
BasE inh: 2

How did COc1cccc2c1C(=O)c1c(O)c3c(c(O)c1C2=O)C[C@@](O)(C(=O)CO)C[C@@H]3O[C@H]1C[C@H](N)[C@H](O)[C@H](C)O1 do in these assays?
BasE inh: 15; LANA-nucl inh: -8.5*!

What do the screens show for `COc1ccc(-n2c(C)nnc2SCC(=O)NCc2cc3cc(Cl)ccc3n2C)cc1`?
BasE inh: 1; LANA-nucl inh: -3

What do the screens show for `C[n+]1cccc2ccc(O)cc21`?
BasE inh: 20; LANA-nucl inh: -6.7*

What do the screens show for `CCOC(=O)/C(C#N)=C\c1cc2ccc(OC)cc2[nH]c1=O`?
BasE inh: 14; LANA-nucl inh: -4.5*

What do the screens show for `O=C(CSc1n[nH]c(=O)n1C1CC1)NC1CCCC1`?
BasE inh: 0

How did Cc1cc(C(=O)COC(=O)c2cccs2)c(C)n1CCc1ccccc1 do in these assays?
BasE inh: 1

What do the screens show for `CNC(=O)c1ccsc1NC(=O)CN1C(=O)c2ccccc2C1=O`?
BasE inh: 1; LANA-nucl inh: 0.86

How did C=CCn1c(C)c(/C=C/C2=CCN(C)CC2)c2ccccc21 do in these assays?
BasE inh: -20; LANA-nucl inh: -10

Results for CCCC1C2CN(Cc3ccccc3)CC=C2C(C#N)=C(N)C1(C#N)C#N (stereo not drawn) ?
BasE inh: 23; LANA-nucl inh: -4.6*

Results for O=C(Nc1ccc2c(c1)CCC2)C1CCCO1 (stereo not drawn) ?
BasE inh: 1; LANA-nucl inh: -2.1*

How did CCCNc1sc(S(C)(=O)=O)nc1S(=O)(=O)c1ccc(Cl)cc1 do in these assays?
BasE inh: -1; LANA-nucl inh: 2

How did CC(C)c1nc2ccc(N)cc2s1 do in these assays?
BasE inh: 3; LANA-nucl inh: 0.51

Results for COC(=O)c1sc2nc(-c3ccco3)cc(C(F)(F)F)c2c1N ?
BasE inh: 3; LANA-nucl inh: -1.1

How did CC(C)CC1C2CN(Cc3ccccc3)CC=C2C(C#N)=C(N)C1(C#N)C#N (stereo not drawn) do in these assays?
BasE inh: 15; LANA-nucl inh: -1.5

What do the screens show for `COc1cccc2c1C(=O)c1c(O)c3c(c(O)c1C2=O)C[C@@](O)(C(=O)CO)C[C@@H]3O[C@H]1C[C@H](N)[C@@H](O)[C@H](C)O1`?
LANA-nucl inh: -11

What do the screens show for `CC(=O)N1CCc2c([nH]c3ccccc23)C1C` (stereo not drawn)?
BasE inh: 0
